Measurements taken from ChEMBL document CHEMBL3872225, “Synthesis, binding assays, cytotoxic activity and docking studies of benzimidazole and benzothiophene derivatives with selective affinity for the CB2 cannabinoid receptor” (Eur J Med Chem, 2016).

Key:
Homo sapiens = organism: Homo sapiens; experiment: Selectivity index, ratio of Ki for displacement of [3H]CP-55940 from human recombinant CB1 receptor to Ki for displacement of [3H]CP-55940 from human recombinant CB2 receptor
How it was run: (§1)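 Membranes from HEK-293 cells overexpressing human CB1 or CB2 incubated with increasing compound concentrations and 0.5 nM [3H]CP-55,940 at 30 °C for 1.5 h. […] Selectivity index is Ki CB1/Ki CB2.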

Cannabinoid receptor 1 = Cannabinoid receptor 1 (Homo sapiens, UniProt P21554); experiment: Displacement of [3H]CP-55940 from human recombinant CB1 receptor expressed in HEK293 cell membranes incubated for 1.5 hrs; how it was run: as §1
Cannabinoid receptor 2 [1] = target: T1, Cannabinoid receptor 2 (Homo sapiens, UniProt P34972); experiment: Displacement of [3H]CP-55940 from human recombinant CB2 receptor expressed in HEK293 cell membranes incubated for 1.5 hrs; how it was run: as §1
[2] = Cytotoxicity against human H1975-1 cells assessed as reduction in cell viability measured after 72 hrs by MTT assay; type: functional, cell-based
How it was run: (§2)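 Cells kept in RPMI 1640 with 5% FBS, penicillin/streptomycin, 37 °C, 5% CO2. Seeded at 10,000 cells/well, then exposed to compounds at 0.001–10 μM in 5% FBS-RPMI for 72 h at 37 °C. MTT added for 4 h, formazan dissolved overnight in 10% SDS/0.1 mM HCl, absorbance read at 570 nm. […] Etoposide as positive control.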

[3] = Cytotoxicity against human HL60 cells assessed as reduction in cell viability measured after 72 hrs by MTT assay; type: functional, cell-based; conditions: HL-60, 72 h; how it was run: as §2
[4] = target: Cannabinoid receptor 1 (CB1) (Homo sapiens, UniProt P21554); experiment: Displacement of [3H]CP-55940 from human recombinant CB1 receptor expressed in HEK293 cell membranes at 1 uM incubated for 1.5 hrs relative to control; conditions: probe [3H]CP-55940
How it was run: (§3)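 Single-point screen on HEK-293 membranes overexpressing human CB1 or CB2. […] Compounds displacing more than 50% at 1 μM went on to full curves.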

[5] = Cytotoxicity against resistant human HCT116 cells assessed as reduction in cell viability measured after 72 hrs by MTT assay; type: functional, cell-based; conditions: HCT-116, 72 h; how it was run: as §2
Cannabinoid receptor 2 [6] = target: T1, Cannabinoid receptor 2; experiment: Displacement of [3H]CP-55940 from human recombinant CB2 receptor expressed in HEK293 cell membranes at 1 uM incubated for 1.5 hrs relative to control; how it was run: as §3
[7] = Cytotoxicity against human HeLa cells assessed as reduction in cell viability measured after 72 hrs by MTT assay; type: functional, cell-based; how it was run: as §2
[8] = Cytotoxicity against African green monkey Vero cells assessed as reduction in cell viability measured after 72 hrs by MTT assay; type: toxicity, cell-based; conditions: Chlorocebus sabaeus (African green monkey); how it was run: as §2

T1 sequence (P34972 whole entry): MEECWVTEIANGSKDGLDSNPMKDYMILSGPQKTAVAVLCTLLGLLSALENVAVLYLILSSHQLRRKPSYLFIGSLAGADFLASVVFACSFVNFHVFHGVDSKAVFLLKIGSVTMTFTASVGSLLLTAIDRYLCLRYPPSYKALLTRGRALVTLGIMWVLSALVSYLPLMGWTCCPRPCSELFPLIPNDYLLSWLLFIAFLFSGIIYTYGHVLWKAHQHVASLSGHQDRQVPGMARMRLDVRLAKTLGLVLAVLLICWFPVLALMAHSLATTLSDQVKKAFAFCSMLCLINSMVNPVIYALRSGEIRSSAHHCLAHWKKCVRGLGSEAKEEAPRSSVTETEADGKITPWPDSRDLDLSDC
Sequence of Cannabinoid receptor 1 (P21554 whole entry): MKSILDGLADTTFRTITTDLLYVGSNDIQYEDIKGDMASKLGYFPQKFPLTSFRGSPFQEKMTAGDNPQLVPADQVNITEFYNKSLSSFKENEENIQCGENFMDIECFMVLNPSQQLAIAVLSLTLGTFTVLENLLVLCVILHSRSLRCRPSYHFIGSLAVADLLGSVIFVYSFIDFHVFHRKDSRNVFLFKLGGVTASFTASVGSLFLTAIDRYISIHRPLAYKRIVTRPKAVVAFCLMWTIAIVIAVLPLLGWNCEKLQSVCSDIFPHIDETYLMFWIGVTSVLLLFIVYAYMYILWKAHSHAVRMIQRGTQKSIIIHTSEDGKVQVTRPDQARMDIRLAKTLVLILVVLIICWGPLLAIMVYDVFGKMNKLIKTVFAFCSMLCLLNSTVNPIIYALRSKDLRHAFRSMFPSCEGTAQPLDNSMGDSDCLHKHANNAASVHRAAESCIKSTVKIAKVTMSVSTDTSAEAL
Sequence of Cannabinoid receptor 1 (CB1) (P21554 whole entry): as above

What does the source list for `CCCCCc1sc2ccccc2c1C(=O)c1ccc(OC)cc1`?
Ratio Ki (Homo sapiens): > 33; IC50 (Cannabinoid receptor 1): > 10 µM; Ki (Cannabinoid receptor 1): > 10 µM; IC50 (Cannabinoid receptor 2 [1]): 1.2 µM; Ki (Cannabinoid receptor 2 [1]): 0.3 µM; IC50 [2]: > 10 µM; IC50 [3]: 0.083 µM; inhibition at 1.5 h, 1 µM [4]: > 50%; IC50 [5]: > 10 µM; inhibition (Cannabinoid receptor 2 [6]): > 50%; IC50 [7]: > 10 µM; IC50 at 72 h [8]: > 10 µM
